From ChEMBL document CHEMBL3576847, “Discovery of 1-(3,3-dimethylbutyl)-3-(2-fluoro-4-methyl-5-(7-methyl-2-(methylamino)pyrido[2,3-d]pyrimidin-6-yl)phenyl)urea (LY3009120) as a pan-RAF inhibitor with minimal paradoxical activation and activity against BRAF or RAS mutant tumor cells” (J Med Chem, 2015)
pIC50: −log10 of the molar value. In brackets after ≈: the same amount, converted by molar mass. Activity calls are given as the source filed them. The rule behind the calls is not given here.

Tests used:
[1] = biological target: RAF proto-oncogene serine/threonine-protein kinase (Homo sapiens, UniProt P04049); assay: Inhibition of wild type CRAF (unknown origin) assessed as ADP formation measured for 5 hrs by pyruvate kinase/lactate dehydrogenase coupled assay in presence of ATP, MEK1, PEP, NADH
Sequence of RAF proto-oncogene serine/threonine-protein kinase (P04049 whole entry): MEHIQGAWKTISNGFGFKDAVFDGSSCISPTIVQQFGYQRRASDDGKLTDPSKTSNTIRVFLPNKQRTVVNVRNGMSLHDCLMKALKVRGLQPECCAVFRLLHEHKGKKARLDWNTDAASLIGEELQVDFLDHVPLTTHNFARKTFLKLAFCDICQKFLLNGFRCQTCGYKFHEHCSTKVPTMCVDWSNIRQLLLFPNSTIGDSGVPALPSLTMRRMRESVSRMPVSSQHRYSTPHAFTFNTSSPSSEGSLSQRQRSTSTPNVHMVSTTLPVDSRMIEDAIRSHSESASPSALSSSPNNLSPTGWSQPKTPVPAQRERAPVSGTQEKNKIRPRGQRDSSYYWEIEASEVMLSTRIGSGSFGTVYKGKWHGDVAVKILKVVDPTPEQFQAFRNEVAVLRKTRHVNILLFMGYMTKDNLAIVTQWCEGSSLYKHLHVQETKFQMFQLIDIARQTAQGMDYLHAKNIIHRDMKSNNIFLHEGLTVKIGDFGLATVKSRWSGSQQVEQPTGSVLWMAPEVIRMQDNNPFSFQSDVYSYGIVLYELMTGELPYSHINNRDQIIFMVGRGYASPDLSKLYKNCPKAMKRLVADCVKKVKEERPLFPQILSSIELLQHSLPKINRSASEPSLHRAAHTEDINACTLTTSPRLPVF

[2] = biological target: Vascular endothelial growth factor receptor 2 (Homo sapiens, UniProt P35968); assay: Inhibition of KDR (unknown origin)
Sequence of Vascular endothelial growth factor receptor 2 (P35968 whole entry): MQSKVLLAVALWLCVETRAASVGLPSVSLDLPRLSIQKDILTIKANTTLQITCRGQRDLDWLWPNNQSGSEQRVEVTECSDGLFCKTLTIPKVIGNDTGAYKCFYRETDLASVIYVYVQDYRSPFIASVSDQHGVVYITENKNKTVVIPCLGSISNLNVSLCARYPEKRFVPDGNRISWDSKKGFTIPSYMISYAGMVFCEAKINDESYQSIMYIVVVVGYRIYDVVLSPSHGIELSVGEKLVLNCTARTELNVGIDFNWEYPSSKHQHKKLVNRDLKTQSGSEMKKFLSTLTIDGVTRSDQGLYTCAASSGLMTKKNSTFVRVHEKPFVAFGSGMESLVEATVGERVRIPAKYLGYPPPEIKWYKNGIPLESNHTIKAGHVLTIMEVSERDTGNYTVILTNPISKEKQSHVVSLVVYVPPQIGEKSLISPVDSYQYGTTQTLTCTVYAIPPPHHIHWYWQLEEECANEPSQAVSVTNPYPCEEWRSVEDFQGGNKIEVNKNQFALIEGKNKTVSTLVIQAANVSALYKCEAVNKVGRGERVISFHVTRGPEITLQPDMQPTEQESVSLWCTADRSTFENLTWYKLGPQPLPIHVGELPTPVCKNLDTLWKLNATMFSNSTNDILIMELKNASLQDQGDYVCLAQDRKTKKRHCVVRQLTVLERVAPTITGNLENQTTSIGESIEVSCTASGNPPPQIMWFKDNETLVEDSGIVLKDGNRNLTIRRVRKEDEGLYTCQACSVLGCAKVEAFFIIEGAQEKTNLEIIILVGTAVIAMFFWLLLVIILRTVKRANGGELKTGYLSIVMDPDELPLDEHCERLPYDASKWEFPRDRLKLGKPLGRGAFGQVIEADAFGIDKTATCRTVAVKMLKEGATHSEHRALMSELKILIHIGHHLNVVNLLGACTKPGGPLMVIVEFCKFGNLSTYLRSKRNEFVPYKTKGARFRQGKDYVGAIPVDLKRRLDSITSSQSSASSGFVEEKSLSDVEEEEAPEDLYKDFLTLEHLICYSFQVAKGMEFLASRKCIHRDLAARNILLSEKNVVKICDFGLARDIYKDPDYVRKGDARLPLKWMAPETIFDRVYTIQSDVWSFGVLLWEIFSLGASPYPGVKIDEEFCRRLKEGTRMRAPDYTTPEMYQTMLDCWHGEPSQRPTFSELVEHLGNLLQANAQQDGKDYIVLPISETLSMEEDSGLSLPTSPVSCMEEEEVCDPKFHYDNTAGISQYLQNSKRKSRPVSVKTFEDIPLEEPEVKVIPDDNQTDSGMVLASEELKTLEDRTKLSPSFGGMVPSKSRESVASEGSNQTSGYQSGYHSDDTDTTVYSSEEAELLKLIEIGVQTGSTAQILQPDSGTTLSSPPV

A-375 [3] = assay: cells; details: Homo sapiens, A-375, 72 h
[4] = biological target: Dual specificity mitogen-activated protein kinase kinase; MEK1/2 (Homo sapiens, UniProt P36507+Q02750); assay: Inhibition of MEK (unknown origin)
HCT-116 [5] = assay: cells; details: Homo sapiens, HCT-116, 67 h
GTPase KRas = GTPase KRas (Homo sapiens, UniProt P01116, G13D); assay: Inhibition of KRAS G13D mutant in human HCT116 cells assessed as inhibition of ERK phosphorylation by ELISA; type: cell-based, HCT-116
Sequence of GTPase KRas (P01116 whole entry G13D): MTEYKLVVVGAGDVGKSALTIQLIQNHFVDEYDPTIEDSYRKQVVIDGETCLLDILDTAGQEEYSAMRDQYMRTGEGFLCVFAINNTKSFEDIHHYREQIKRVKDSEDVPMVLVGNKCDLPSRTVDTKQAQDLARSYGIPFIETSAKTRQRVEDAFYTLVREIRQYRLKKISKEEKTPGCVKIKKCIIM
Method in brief: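 HCT116 cells (KRAS G13D, BRAF WT; RAF signalling via CRAF) were treated with compound, and the change in cellular phospho-ERK was measured. IC50 was taken as the concentration inhibiting phospho-ERK.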

[6] = biological target: Serine/threonine-protein kinase B-raf (Homo sapiens, UniProt P15056); assay: Inhibition of wild type BRAF (unknown origin) assessed as ADP formation measured for 5 hrs by pyruvate kinase/lactate dehydrogenase coupled assay in presence of ATP, MEK1, NADH
Sequence of Serine/threonine-protein kinase B-raf (Homo sapiens, UniProt P15056) (P15056 whole entry): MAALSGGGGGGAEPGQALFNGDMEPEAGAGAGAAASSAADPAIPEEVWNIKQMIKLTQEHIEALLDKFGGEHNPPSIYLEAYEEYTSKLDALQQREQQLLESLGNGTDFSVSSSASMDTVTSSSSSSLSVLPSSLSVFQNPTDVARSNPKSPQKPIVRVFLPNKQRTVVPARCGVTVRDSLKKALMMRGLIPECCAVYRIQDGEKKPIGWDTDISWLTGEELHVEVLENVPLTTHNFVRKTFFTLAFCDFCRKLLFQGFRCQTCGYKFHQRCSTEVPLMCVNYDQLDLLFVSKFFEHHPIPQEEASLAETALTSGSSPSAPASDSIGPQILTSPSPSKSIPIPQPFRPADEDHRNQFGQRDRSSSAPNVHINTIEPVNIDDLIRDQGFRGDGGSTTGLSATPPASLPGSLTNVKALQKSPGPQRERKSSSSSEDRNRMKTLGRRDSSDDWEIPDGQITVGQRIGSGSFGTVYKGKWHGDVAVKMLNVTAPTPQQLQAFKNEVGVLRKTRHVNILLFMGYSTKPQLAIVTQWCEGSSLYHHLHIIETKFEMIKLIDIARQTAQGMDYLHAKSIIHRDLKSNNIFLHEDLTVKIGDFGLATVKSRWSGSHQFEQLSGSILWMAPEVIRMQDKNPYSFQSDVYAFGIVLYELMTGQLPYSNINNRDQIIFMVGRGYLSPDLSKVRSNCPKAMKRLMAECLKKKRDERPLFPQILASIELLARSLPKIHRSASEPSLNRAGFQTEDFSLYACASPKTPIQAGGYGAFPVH

[7] = biological target: T1, Serine/threonine-protein kinase B-raf (Homo sapiens, UniProt P15056, V600E); assay: Inhibition of recombinant BRAF V600E mutant (unknown origin) assessed as ADP formation measured for 5 hrs by pyruvate kinase/lactate dehydrogenase coupled assay in presence of ATP, MEK1, NADH
T1 sequence (P15056 2-766 V600E limits assumed): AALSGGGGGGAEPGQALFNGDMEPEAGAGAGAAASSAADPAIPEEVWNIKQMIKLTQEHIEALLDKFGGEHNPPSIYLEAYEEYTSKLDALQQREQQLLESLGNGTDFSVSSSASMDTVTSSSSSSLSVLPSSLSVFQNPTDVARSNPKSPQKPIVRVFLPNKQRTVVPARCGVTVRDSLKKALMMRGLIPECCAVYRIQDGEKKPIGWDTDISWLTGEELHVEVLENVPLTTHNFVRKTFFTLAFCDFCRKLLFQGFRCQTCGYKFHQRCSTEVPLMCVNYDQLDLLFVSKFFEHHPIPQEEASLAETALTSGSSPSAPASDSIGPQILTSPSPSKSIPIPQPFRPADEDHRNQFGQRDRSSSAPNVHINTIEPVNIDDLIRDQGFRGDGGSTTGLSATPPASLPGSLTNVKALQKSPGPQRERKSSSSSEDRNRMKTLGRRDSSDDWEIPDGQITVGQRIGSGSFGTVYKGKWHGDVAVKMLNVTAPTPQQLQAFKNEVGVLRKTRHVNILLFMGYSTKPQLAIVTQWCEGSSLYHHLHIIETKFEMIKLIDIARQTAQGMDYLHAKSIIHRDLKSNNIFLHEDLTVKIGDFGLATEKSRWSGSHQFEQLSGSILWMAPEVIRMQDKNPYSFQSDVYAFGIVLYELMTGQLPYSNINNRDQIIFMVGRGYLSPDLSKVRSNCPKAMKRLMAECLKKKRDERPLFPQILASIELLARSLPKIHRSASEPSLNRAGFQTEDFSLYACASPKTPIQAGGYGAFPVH

[8] = biological target: T1, Serine/threonine-protein kinase B-raf; assay: Inhibition of BRAF V600E mutant in human A375 cells assessed as inhibition of ERK phosphorylation measured after 72 hrs by ELISA assay; type: cell-based, A-375
[9] = Solubility of the compound in simulated fasted intestinal fluid; type: ADME
[10] = Oral bioavailability in dog administered as suspension; type: ADME, organism-based, Canis lupus familiaris; details: in vivo
[11] = Clearance in po dosed rat administered as suspension; type: ADME, organism-based; details: in vivo
[12] = Clearance in po dosed dog administered as suspension; type: ADME, organism-based, Canis lupus familiaris; details: in vivo
[13] = Solubility of the compound in simulated fed intestinal fluid; type: ADME
[14] = Oral bioavailability in rat administered as suspension; type: ADME, organism-based; details: in vivo
[15] = biological target: Serine/threonine-protein kinase A-Raf (Homo sapiens, UniProt P10398); assay: Competitive binding affinity to ARAF in human A375 cells after 15 mins in presence of ATP analogue; type: cell-based, A-375
Sequence of Serine/threonine-protein kinase A-Raf (P10398 whole entry): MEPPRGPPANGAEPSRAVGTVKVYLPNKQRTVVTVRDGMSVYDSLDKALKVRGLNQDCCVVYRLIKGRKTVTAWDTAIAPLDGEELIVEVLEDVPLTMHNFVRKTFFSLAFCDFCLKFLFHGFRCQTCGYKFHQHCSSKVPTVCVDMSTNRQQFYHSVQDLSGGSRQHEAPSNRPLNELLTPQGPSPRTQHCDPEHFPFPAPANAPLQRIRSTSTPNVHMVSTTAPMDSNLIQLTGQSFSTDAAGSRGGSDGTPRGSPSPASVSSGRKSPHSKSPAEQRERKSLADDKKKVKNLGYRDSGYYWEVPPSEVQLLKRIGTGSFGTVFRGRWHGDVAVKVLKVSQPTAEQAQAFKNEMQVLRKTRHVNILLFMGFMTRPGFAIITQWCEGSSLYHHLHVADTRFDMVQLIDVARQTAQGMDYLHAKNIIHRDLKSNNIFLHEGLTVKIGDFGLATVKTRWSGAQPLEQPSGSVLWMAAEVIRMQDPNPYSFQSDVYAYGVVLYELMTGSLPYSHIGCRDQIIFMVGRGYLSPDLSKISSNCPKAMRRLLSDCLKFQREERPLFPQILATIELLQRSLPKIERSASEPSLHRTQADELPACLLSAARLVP

Mus musculus [16] = assay: Toxicity in athymic nu/nu mouse xenografted with human HT-29 cells assessed as body weight loss at 10 to 20 mg/kg, po bid administered for 28 days; type: organism-based; details: in vivo, 672 h
Method in brief: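 HT-29 (BRAF V600E) xenograft mice dosed orally for 28 days; body weight loss monitored.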

Canis familiaris [17] = species: Canis familiaris; assay: Toxicity in dog assessed as hyperbilirubinemia; type: organism-based, Canis lupus familiaris; details: in vivo
Rattus norvegicus [18] = species: Rattus norvegicus; assay: Toxicity in rat assessed as inflammation; type: organism-based; details: in vivo
Rattus norvegicus [19] = species: Rattus norvegicus; assay: Toxicity in rat assessed as bone marrow hypocellularity; type: organism-based; details: in vivo
Rattus norvegicus [20] = species: Rattus norvegicus; assay: Toxicity in rat assessed as hyperbilirubinemia; type: organism-based; details: in vivo
Mus musculus [21] = assay: In vivo inhibition of BRAF V600E mutant in human A375 cells xenografted in po dosed athymic nu/nu mouse assessed as plasma concentration required to inhibit ERK phosphorylation by 50% after 2 hrs by ELISA; type: functional, A-375
Rattus norvegicus [22] = species: Rattus norvegicus; assay: Toxicity in rat assessed as skeletal muscle degeneration; type: organism-based; details: in vivo
Canis familiaris [23] = species: Canis familiaris; assay: Toxicity in dog assessed as skeletal muscle degeneration; type: organism-based, Canis lupus familiaris; details: in vivo
Mus musculus [24] = assay: In vivo inhibition of BRAF V600E mutant in human A375 cells xenografted in po dosed athymic nu/nu mouse assessed as inhibition of ERK phosphorylation after 2 hrs by ELISA; type: functional; details: A-375, po
Mus musculus [25] = assay: In vivo inhibition of BRAF V600E mutant in human A375 cells xenografted in po dosed athymic nu/nu mouse assessed as plasma concentration required to inhibit ERK phosphorylation by 80% after 2 hrs by ELISA; type: functional, A-375
Canis familiaris [26] = species: Canis familiaris; assay: Toxicity in dog assessed as inflammation; type: organism-based, Canis lupus familiaris; details: in vivo
Mus musculus [27] = assay: In vivo inhibition of BRAF V600E mutant in human HT-29 cells xenografted in athymic nu/nu mouse assessed as inhibition of ERK phosphorylation at 10 to 20 mg/kg, po bid administered for 28 days by Western blot analysis; type: functional, organism-based
Method in brief: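 HT-29 (BRAF V600E) xenografts in mice, oral dosing for 28 days; after dosing, tumors from individual animals analysed for phospho-ERK by Western blot.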

Mus musculus [28] = assay: In vivo inhibition of BRAF V600E mutant in human HT-29 cells xenografted in po dosed athymic nu/nu mouse assessed as inhibition of ERK phosphorylation administered as bid for 28 days by Western blot
Canis familiaris [29] = species: Canis familiaris; assay: Toxicity in dog assessed as bone marrow hypocellularity; type: organism-based, Canis lupus familiaris; details: in vivo
Mus musculus [30] = assay: In vivo inhibition of BRAF V600E mutant in human A375 cells xenografted in po dosed athymic nu/nu mouse assessed as plasma concentration required to inhibit ERK phosphorylation by 80%; type: functional, A-375
Mus musculus [31] = assay: Toxicity in athymic nu/nu mouse xenografted with human HCT116 cells expressing KRAS mutant assessed as body weight loss at 40 mg/kg, po bid administered for 15 days; type: organism-based, HCT-116; details: in vivo, 360 h
Method in brief: (§1)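 Nude mice bearing A375 (BRAF V600E) or HCT116 (KRAS mutant) xenografts given oral b.i.d. doses, 20 and 30 mg/kg (A375) or 40 mg/kg (HCT116), for 15 days; body weight monitored.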

[32] = Paradoxical activation of RAS/RAF/MEK signaling pathway in human HCT116 cells expressing wild type BRAF assessed as ERK phosphorylation at >100 nM; type: cell-based; details: HCT-116
HCT-116 [33] = assay: Antitumor activity against human HCT116 cells expressing KRAS mutant xenografted in athymic nu/nu mouse at 40 mg/kg, po bid administered for 15 days
Mus musculus [34] = assay: In vivo inhibition of BRAF V600E mutant in human A375 cells xenografted in po dosed athymic nu/nu mouse assessed as inhibition of MEK phosphorylation by ELISA; type: functional, organism-based; details: A-375
Mus musculus [35] = assay: In vivo inhibition of BRAF V600E mutant in human A375 cells xenografted in po dosed athymic nu/nu mouse assessed as inhibition of ERK phosphorylation by ELISA; type: functional
Mus musculus [36] = assay: Toxicity in athymic nu/nu mouse xenografted with human A375 cells expressing BRAF V600E mutant assessed as body weight loss at 20 to 30 mg/kg, po bid administered for 15 days; type: organism-based, A-375; details: in vivo, 360 h; method in brief: as §1
[37] = Paradoxical activation of RAS/RAF/MEK signaling pathway in human HCT116 cells expressing wild type BRAF assessed as ERK phosphorylation at <100 nM; type: cell-based; details: HCT-116
A-375 [38] = assay: Antitumor activity against human A375 cells expressing BRAF V600E mutant xenografted in athymic nu/nu mouse assessed as tumor regression at 20 to 30 mg/kg, po bid administered for 15 days; type: functional, organism-based
Method in brief: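 Mice bearing A375 (BRAF V600E) or HCT116 (KRAS mutant) xenografts were dosed orally b.i.d. for 15 days. Doses were 20 and 30 mg/kg for A375 and 40 mg/kg for HCT116. Tumor volume and body weight were monitored.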

Mus musculus [39] = assay: In vivo inhibition of BRAF V600E mutant in human A375 cells xenografted in po dosed athymic nu/nu mouse assessed as plasma concentration required to inhibit ERK phosphorylation by 50%; type: functional, A-375
[40] = Paradoxical activation of RAS/RAF/MEK signaling pathway in human HCT116 cells expressing wild type BRAF assessed as ERK phosphorylation at 0.34 to 20000 nM; type: cell-based; details: HCT-116

SMILES	pIC50 [1]	pIC50 [2]	pIC50 (A-375 [3])	IC50 [4] [nM]	pIC50 (HCT-116 [5])	pIC50 (GTPase KRas)	pIC50 [6]	pIC50 [7]	pIC50 [8]	solubility [9] [µg/mL]	bioavailability [10] [%]	CL/F [11] [mL/min/kg]	CL/F [12] [mL/min/kg]	solubility [13] [µg/mL]	bioavailability [14] [%]	pIC50 [15]	other results
CNc1cc2nc(C)c(-c3ccc(F)c(NC(=O)NCCC(C)(C)C)c3)cc2cn1	8.80	7.48	7.40	> 20000	6.80	7.34	8.08	8.52	7.09								
CNc1cc2c(cn1)cc(-c1ccc(F)c(NC(=O)Nc3cc(C(C)(C)C)no3)c1)c(=O)n2[C@H]1CCOC1	8.51	9.34	8.21	2900	7.49	7.24	7.74	9.00	8.17	1 (≈ 1.92 µM)	< 10	50	6	2 (≈ 3.84 µM)	< 10		
CC(C)(C)c1nc(-c2cccc(NS(=O)(=O)c3c(F)cccc3F)c2F)c(-c2ccnc(N)n2)s1 [DABRAFENIB]						5.23										7.59	
CCn1c(=O)c(-c2ccc(F)c(NC(=O)Nc3cc(C(C)(C)C)no3)c2)cc2cnc(NC)cc21	8.54	8.72	7.25	4000	6.80	7.04	8.00	8.92	7.02	41 (≈ 85.7 µM)	69	13	14	310 (≈ 648 µM)	28		Activity (Mus musculus [16]): Non-toxic; Activity (Canis familiaris [17]): Toxic; Activity (Rattus norvegicus [18]): Toxic; Activity (Rattus norvegicus [19]): Toxic; Activity (Rattus norvegicus [20]): Toxic; INH (Mus musculus [21]): 167 ng/mL; Activity (Rattus norvegicus [22]): Toxic; Activity (Canis familiaris [23]): Toxic; ED50 (Mus musculus [24]): 10.4 mg/kg; ED80 (Mus musculus [24]): 20.5 mg/kg; INH (Mus musculus [25]): 843 ng/mL; Activity (Canis familiaris [26]): Toxic; inhibition (Mus musculus [27]): Active; inhibition (Mus musculus [28]): Dose-dependent effect; Activity (Canis familiaris [29]): Toxic
CNc1cc2nc(C)c(-c3cc(NC(=O)NC[C@@H](O)C(C)(C)C)c(F)cc3C)cc2cn1	8.14	6.12	8.00	15000	6.76	6.80	7.41	8.11	7.66								INH (Mus musculus [30]): 7661 ng/mL; Activity (Mus musculus [31]): Non-toxic; Activity [32]: inactive; Activity (HCT-116 [33]): Active; inhibition (Mus musculus [34]): Dose-dependent effect; inhibition (Mus musculus [35]; A-375): Dose-dependent effect; ED50 (Mus musculus [35]; A-375, po): 1.7 mg/kg; ED80 (Mus musculus [35]; A-375, po): 5.7 mg/kg; Activity (Mus musculus [36]): Non-toxic; Activity [37]: Active; Activity (A-375 [38]): Active; Activity (Mus musculus [39]): 3.1 µM
CCCS(=O)(=O)Nc1ccc(F)c(C(=O)c2c[nH]c3ncc(-c4ccc(Cl)cc4)cc23)c1F [VEMURAFENIB]		6.44	6.77	1500	< 5.00	4.78										6.02	Activity [40]: Active
